Measurements published in ChEMBL document CHEMBL4130523, “Targeting the Allosteric Site of Oncoprotein BCR-ABL as an Alternative Strategy for Effective Target Protein Degradation” (ACS Med Chem Lett, 2017).
The source made the active and inactive calls. The calls are words filed in the database; no cut-off is given here.

Key:
[1] = target: E3 ubiquitin-protein ligase XIAP (Homo sapiens, UniProt P98170); experiment: Inhibition of recombinant human His-tagged XIAP (Asn252 to Thr356 residues) expressed in Escherichia coli by TR-FRET assay
Chain of E3 ubiquitin-protein ligase XIAP (P98170 whole entry): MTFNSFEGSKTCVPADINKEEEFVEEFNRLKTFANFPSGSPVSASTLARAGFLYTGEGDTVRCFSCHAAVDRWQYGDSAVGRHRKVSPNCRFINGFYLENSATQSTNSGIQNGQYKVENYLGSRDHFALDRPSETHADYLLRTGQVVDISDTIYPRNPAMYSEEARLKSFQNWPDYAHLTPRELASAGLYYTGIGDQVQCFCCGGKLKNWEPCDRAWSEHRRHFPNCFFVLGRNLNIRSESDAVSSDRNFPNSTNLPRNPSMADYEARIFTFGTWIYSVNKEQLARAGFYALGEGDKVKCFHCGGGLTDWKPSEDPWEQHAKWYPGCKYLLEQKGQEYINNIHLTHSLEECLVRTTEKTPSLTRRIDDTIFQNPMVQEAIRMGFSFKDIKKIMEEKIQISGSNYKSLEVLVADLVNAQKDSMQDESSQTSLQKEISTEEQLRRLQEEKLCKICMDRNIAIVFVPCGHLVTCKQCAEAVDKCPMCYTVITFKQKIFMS

[2] = target: Baculoviral IAP repeat-containing protein 3 (Homo sapiens, UniProt Q13489); experiment: Inhibition of recombinant human His-tagged cIAP2 (Gln238 to Ser349 residues) expressed in Escherichia coli by TR-FRET assay
Chain of Baculoviral IAP repeat-containing protein 3 (Q13489 whole entry): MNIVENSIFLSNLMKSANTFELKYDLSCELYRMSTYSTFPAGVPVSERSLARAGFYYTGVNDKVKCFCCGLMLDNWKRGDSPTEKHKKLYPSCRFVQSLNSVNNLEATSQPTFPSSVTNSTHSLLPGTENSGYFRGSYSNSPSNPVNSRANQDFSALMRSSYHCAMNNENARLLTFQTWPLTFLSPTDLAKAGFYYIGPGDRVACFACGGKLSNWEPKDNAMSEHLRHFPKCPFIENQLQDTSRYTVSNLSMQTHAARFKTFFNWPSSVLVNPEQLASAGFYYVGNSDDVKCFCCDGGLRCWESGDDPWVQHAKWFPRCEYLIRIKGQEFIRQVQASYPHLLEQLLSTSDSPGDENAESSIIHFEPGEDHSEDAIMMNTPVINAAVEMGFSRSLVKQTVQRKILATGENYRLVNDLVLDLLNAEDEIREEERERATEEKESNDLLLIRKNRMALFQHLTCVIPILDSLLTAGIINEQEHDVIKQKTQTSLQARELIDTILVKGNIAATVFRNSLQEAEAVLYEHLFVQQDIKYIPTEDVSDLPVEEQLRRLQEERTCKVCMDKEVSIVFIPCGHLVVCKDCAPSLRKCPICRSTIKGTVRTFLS

[3] = target: Tyrosine-protein kinase ABL1 (Homo sapiens, UniProt P00519); experiment: Inhibition of recombinant human His-tagged full length ABL1 allosteric site expressed in baculovirus expression system by TR-FRET assay
Chain of Tyrosine-protein kinase ABL1 (P00519 whole entry): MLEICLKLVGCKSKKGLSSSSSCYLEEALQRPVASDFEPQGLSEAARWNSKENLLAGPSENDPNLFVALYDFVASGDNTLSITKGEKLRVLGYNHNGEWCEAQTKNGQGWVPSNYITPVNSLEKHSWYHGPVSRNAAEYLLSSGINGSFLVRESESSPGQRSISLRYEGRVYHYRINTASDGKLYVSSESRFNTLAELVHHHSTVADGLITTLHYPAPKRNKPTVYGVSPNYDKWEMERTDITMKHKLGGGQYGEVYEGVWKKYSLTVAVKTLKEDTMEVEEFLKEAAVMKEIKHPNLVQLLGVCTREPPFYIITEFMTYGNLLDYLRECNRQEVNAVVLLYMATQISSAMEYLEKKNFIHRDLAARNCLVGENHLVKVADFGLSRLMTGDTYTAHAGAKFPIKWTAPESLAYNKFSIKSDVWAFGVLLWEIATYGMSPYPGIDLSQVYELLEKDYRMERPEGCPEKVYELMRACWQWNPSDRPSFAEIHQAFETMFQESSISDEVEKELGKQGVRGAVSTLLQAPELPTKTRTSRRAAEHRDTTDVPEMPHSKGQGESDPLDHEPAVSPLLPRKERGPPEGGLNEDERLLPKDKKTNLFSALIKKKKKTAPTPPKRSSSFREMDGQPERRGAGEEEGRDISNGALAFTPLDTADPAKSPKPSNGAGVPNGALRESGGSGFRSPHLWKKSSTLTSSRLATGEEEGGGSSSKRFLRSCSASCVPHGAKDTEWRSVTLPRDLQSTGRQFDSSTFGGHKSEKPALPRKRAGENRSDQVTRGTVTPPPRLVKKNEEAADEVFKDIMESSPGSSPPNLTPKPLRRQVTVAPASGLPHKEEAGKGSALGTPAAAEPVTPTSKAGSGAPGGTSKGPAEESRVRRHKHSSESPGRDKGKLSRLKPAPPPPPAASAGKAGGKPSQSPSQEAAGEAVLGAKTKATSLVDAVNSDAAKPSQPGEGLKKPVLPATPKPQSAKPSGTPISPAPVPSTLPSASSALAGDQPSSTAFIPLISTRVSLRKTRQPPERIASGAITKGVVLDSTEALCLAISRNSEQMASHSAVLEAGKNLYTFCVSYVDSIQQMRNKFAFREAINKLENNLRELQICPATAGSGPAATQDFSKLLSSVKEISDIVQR

[4] = target: Baculoviral IAP repeat-containing protein 2/Tyrosine-protein kinase ABL1/Breakpoint cluster region protein (Homo sapiens) (UniProt P00519+P11274+Q13490); experiment: Induction of cIAP1-mediated BCR-ABL degradation in human K562 cells at 100 nM after 6 hrs by Western blot analysis relative to beta-actin; type: cell-based
Chain of Baculoviral IAP repeat-containing protein 2/Tyrosine-protein kinase ABL1/Breakpoint cluster region protein (Homo sapiens) (P00519 whole entry, looked up): as the sequence (P00519 whole entry) above
Chain of Baculoviral IAP repeat-containing protein 2/Tyrosine-protein kinase ABL1/Breakpoint cluster region protein (Homo sapiens) (P11274 whole entry, looked up): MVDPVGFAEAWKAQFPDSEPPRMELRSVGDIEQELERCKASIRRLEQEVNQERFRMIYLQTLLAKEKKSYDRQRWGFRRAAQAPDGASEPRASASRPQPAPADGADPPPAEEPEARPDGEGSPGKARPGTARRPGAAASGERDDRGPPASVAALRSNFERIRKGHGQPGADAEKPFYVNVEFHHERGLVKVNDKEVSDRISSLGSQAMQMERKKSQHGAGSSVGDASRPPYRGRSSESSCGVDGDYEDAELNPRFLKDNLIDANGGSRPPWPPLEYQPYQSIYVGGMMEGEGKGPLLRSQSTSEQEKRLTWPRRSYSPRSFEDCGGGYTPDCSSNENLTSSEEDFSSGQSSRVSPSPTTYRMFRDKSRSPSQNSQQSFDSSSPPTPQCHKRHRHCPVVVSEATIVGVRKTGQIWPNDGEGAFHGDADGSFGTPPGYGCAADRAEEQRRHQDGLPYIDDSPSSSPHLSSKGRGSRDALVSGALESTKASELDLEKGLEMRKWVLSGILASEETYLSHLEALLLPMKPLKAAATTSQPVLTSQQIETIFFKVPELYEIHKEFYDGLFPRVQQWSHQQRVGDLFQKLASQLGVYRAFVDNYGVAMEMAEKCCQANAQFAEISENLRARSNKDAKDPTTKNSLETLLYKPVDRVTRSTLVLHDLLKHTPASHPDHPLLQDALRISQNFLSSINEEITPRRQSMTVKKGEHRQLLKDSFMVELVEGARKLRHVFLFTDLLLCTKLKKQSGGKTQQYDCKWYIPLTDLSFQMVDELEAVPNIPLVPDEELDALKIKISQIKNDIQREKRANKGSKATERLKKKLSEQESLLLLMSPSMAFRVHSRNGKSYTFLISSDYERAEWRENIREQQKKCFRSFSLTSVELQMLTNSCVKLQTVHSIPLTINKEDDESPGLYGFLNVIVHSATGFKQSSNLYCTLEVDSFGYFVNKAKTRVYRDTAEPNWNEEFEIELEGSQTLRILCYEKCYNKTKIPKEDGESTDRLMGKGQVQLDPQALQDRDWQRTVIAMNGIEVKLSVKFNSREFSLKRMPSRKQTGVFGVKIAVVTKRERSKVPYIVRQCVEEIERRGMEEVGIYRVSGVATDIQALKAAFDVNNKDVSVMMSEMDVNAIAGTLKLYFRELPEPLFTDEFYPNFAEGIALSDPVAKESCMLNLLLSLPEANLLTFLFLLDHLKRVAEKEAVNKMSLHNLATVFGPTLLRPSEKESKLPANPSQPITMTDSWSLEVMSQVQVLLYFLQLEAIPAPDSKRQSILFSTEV
Chain of Baculoviral IAP repeat-containing protein 2/Tyrosine-protein kinase ABL1/Breakpoint cluster region protein (Homo sapiens) (Q13490 whole entry, looked up): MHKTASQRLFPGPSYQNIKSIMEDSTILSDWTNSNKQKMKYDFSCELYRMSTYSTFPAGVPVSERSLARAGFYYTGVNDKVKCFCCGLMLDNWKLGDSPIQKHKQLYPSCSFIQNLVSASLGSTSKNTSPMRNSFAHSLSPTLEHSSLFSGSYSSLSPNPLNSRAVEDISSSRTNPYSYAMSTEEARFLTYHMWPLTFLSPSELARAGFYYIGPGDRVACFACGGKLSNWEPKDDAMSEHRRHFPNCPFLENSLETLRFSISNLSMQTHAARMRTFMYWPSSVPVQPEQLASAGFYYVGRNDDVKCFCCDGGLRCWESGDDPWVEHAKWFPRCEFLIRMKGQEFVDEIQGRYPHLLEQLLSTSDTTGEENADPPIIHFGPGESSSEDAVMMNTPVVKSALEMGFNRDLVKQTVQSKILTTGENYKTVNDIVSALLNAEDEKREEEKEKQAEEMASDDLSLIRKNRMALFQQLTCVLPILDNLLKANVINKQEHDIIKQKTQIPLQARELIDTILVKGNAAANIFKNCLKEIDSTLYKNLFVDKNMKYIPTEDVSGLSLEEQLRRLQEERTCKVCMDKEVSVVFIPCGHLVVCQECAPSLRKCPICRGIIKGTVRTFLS
Summary of the method: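 K562 cells were treated for 6 h with test agent at graded concentrations, or with IAP ligand 4 at 10 μM as competitor. BCR-ABL was then immunoblotted. BCR-ABL band intensity was normalized to β-actin and expressed relative to a vehicle control set at 100. Means ± standard deviation, n = 3.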

[5] = target: Baculoviral IAP repeat-containing protein 2 (Homo sapiens, UniProt Q13490); experiment: Inhibition of recombinant human His-tagged cIAP1 (Leu250 to Gly350 residues) expressed in Escherichia coli by TR-FRET assay
Chain of Baculoviral IAP repeat-containing protein 2 (Q13490 whole entry): as the sequence (Q13490 whole entry, looked up) above

K562 [6] = experiment: Growth inhibition of human K562 cells up to 1000 nM after 48 hrs by WST-8 assay; type: functional, cell-based
Summary of the method: (§1)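 Cells exposed for 48 h to a graded concentration series of compound. Growth was read per well and reported as mean ± standard deviation of triplicate (n = 3) determinations.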

Jurkat = experiment: Growth inhibition of human Jurkat cells up to 1000 nM after 48 hrs by WST-8 assay; type: functional, cell-based; summary of the method: as §1
KCL-22 = experiment: Growth inhibition of human KCL22 cells up to 1000 nM after 48 hrs by WST-8 assay; type: functional, cell-based; summary of the method: as §1
[7] = target: T1, Bcr/Abl fusion protein (Homo sapiens) (UniProt P00519+P11274); experiment: Inhibition of BCR-ABL in human K562 cells assessed as reduction in STAT5 phosphorylation at 100 nM after 6 hrs by Western blot analysis; type: cell-based
T1 sequence (P00519 whole entry, looked up, the tested form may be a part): as the sequence (P00519 whole entry) above
T1 sequence (P11274 whole entry, looked up, the tested form may be a part): as the sequence (P11274 whole entry, looked up) above
Summary of the method: (§2)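 K562 cells were exposed to 100 nM compound for 6 h. Lysates were immunoblotted for phosphorylated STAT5 and phosphorylated CrkL, which are BCR-ABL substrates, alongside phosphorylated BCR-ABL.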

K562 [8] = experiment: Growth inhibition of human K562 cells at >= 100 nM after 48 hrs by WST-8 assay; type: functional, cell-based; summary of the method: as §1
MOLT-4 = experiment: Growth inhibition of human MOLT4 cells up to 1000 nM after 48 hrs by WST-8 assay; type: functional, cell-based; summary of the method: as §1
[9] = target: T1, Bcr/Abl fusion protein (Homo sapiens); experiment: Inhibition of BCR-ABL in human K562 cells assessed as reduction in CrkL phosphorylation at 100 nM after 6 hrs by Western blot analysis; type: cell-based; summary of the method: as §2
[10] = target: T1, Bcr/Abl fusion protein (Homo sapiens); experiment: Inhibition of BCR-ABL phosphorylation in human K562 cells at 100 nM after 6 hrs by Western blot analysis relative to beta-actin; type: cell-based

Row | SMILES | IC50 [3] [µM] | IC50 [5] [µM] | inhibition [7] | inhibition [9] | also measured
1 | CN[C@@H](C)C(=O)N(C)[C@H](C(=O)N1CCC[C@H]1c1nc(C(=O)c2cccc(OCCOCCOCCNC(=O)C3CCN(c4ncc(C(=O)Nc5ccc(OC(F)(F)Cl)cc5)cc4-c4ccn[nH]4)C3)c2)cs1)C1CCCCC1 (stereo partly specified) | 0.34 | > 1 |  |  | IC50 [1]: > 1 µM; IC50 [2]: > 1 µM; fold change (FC) [4]: 102
2 | CN[C@@H](C)C(=O)N[C@H](C(=O)N1CCC[C@H]1c1nc(C(=O)c2cccc(OC)c2)cs1)C1CCCCC1 |  | 0.0048 |  |  | growth inhibition (GI) (K562 [6]): inactive

Second part, led by results:

Row | IC50 [3] [µM] | IC50 [5] [µM] | inhibition [7] | inhibition [9] | SMILES | also measured
3 | 2 | 0.22 |  |  | CN[C@@H](C)C(=O)N[C@H](C(=O)N1CCC[C@H]1c1nc(C(=O)c2cccc(OCCOCCOCCNC(=O)c3cccc(-c4cc(Nc5ccc(OC(F)(F)F)cc5)ncn4)c3)c2)cs1)C1CCCCC1 | 
4 | 0.36 | 0.086 | Active | Active | CN[C@@H](C)C(=O)N[C@H](C(=O)N1CCC[C@H]1c1nc(C(=O)c2cccc(OCCOCCOCCNC(=O)C3CCN(c4ncc(C(=O)Nc5ccc(OC(F)(F)Cl)cc5)cc4-c4ccn[nH]4)C3)c2)cs1)C1CCCCC1 (stereo partly specified) | growth inhibition (GI) (Jurkat): inactive; growth inhibition (GI) (KCL-22): Active; growth inhibition (GI) (K562 [8]): Active; growth inhibition (GI) (MOLT-4): inactive
5 | 0.035 |  | Active | Active | COC(=O)C1CCN(c2ncc(C(=O)Nc3ccc(OC(F)(F)Cl)cc3)cc2-c2ccn[nH]2)C1 (stereo unspecified) | fold change (FC) [10]: 92
